Source: ChEMBL document CHEMBL4619723, “New CDK8 inhibitors as potential anti-leukemic agents - Design, synthesis and biological evaluation” (Bioorg Med Chem, 2020)

How the values were obtained:
H9c2 = assay: cells; details: Rattus norvegicus, H9c2, 48 h
MV4-11 = assay: cells; details: Homo sapiens, MV4-11, 48 h
NRK = assay: cells; details: Rattus norvegicus, 48 h
OCI-AML-3 = assay: cells; details: Homo sapiens, OCI-AML-3, 48 h
MOLM-13 = assay: cells; details: Homo sapiens, MOLM-13, 48 h
[1] = molecular target: Protein-tyrosine kinase 2-beta (Homo sapiens) (UniProt Q14289); assay: Inhibition of biotinylated ligand binding to wild-type human full length PYK2 (M1 to E967 residues) expressed in bacterial expression system at 50 nM measured after 1 hr by kinomescan assay relative to control
[2] = molecular target: cAMP-dependent protein kinase catalytic subunit alpha (Homo sapiens) (UniProt P17612); assay: Inhibition of biotinylated ligand binding to wild-type human partial length PKAC-alpha (G10 to F351 residues) expressed in bacterial expression system at 50 nM measured after 1 hr by kinomescan assay relative to control
[3] = molecular target: Serine/threonine-protein kinase pim-2 (Homo sapiens) (UniProt Q9P1W9); assay: Inhibition of biotinylated ligand binding to wild-type human partial length PIM2 (M1 to E291 residues) expressed in bacterial expression system at 50 nM measured after 1 hr by kinomescan assay relative to control
[4] = molecular target: Hormonally up-regulated neu tumor-associated kinase (Homo sapiens) (UniProt P57058); assay: Inhibition of biotinylated ligand binding to wild-type human partial length HUNK (A31 to K354 residues) expressed in bacterial expression system at 50 nM measured after 1 hr by kinomescan assay relative to control
[5] = molecular target: 1-phosphatidylinositol 3-phosphate 5-kinase (Homo sapiens) (UniProt Q9Y2I7); assay: Inhibition of biotinylated ligand binding to wild-type human partial length PIKFYVE (F1512 to C2098 residues) expressed in mammalian expression system at 50 nM measured after 1 hr by kinomescan assay relative to control
Chain of 1-phosphatidylinositol 3-phosphate 5-kinase (Homo sapiens) (Q9Y2I7 whole entry, the tested form may be a part): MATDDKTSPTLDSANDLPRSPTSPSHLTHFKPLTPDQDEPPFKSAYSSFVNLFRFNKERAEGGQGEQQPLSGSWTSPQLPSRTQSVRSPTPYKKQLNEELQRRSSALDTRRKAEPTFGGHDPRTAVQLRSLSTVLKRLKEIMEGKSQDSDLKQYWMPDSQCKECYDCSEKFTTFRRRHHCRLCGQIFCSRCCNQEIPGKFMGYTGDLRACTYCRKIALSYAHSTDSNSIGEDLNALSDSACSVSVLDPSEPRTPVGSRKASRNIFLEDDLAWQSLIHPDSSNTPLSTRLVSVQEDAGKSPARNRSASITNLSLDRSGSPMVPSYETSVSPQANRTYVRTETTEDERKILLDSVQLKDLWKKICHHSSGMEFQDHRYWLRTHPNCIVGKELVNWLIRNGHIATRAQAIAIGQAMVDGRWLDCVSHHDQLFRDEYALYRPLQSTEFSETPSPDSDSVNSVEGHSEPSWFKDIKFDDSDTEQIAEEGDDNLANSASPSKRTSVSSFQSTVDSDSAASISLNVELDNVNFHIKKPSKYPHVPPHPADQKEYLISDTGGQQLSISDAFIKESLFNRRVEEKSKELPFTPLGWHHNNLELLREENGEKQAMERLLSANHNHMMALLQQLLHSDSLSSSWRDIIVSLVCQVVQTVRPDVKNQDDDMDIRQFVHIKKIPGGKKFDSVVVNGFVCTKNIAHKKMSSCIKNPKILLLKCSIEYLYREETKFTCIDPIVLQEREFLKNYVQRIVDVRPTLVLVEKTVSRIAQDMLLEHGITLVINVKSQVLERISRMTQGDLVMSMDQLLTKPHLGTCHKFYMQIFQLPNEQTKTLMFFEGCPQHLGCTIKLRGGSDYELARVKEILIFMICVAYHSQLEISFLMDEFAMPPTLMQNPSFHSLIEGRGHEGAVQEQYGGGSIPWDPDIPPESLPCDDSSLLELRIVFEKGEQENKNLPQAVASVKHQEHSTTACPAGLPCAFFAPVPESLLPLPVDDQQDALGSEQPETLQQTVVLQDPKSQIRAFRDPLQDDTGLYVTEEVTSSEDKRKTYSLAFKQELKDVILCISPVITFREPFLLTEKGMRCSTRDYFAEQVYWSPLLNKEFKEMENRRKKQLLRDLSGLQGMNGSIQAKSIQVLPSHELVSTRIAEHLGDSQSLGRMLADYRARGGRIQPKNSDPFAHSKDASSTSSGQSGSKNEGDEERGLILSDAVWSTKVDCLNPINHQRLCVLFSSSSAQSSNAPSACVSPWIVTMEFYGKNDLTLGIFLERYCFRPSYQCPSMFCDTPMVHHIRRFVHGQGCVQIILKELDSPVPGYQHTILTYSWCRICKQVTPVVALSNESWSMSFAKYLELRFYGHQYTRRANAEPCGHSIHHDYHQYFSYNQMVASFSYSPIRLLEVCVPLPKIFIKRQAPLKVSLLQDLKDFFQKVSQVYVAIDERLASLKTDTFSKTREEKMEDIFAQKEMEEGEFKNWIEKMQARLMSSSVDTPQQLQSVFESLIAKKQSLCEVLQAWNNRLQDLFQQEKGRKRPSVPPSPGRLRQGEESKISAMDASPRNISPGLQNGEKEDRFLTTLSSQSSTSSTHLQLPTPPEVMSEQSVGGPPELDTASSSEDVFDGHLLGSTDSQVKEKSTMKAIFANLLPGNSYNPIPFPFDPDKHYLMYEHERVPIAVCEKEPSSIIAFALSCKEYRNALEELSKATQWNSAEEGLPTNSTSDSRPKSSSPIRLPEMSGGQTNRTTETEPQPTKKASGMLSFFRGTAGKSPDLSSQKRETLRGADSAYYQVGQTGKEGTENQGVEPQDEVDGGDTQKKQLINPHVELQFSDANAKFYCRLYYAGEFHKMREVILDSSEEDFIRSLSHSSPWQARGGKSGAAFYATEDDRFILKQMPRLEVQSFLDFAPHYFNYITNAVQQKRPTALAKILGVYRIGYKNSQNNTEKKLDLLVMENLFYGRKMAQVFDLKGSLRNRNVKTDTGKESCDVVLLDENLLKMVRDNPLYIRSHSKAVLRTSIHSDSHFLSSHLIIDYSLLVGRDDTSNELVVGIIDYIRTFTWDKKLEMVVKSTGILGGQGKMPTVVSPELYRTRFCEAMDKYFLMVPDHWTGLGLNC

[6] = molecular target: Serine/threonine-protein kinase haspin (Homo sapiens) (UniProt Q8TF76); assay: Inhibition of biotinylated ligand binding to wild-type human partial length HASPIN (I452 to K798 residues) expressed in mammalian expression system at 50 nM measured after 1 hr by kinomescan assay relative to control
[7] = molecular target: cAMP-dependent protein kinase catalytic subunit beta (Homo sapiens) (UniProt P22694); assay: Inhibition of biotinylated ligand binding to wild-type human full length PKAC-beta (M1 to F351 residues) expressed in bacterial expression system at 50 nM measured after 1 hr by kinomescan assay relative to control
[8] = molecular target: Citron Rho-interacting kinase (Homo sapiens) (UniProt O14578); assay: Inhibition of biotinylated ligand binding to wild-type human partial length CIT (M68 to E432 residues) expressed in bacterial expression system at 50 nM measured after 1 hr by kinomescan assay relative to control
[9] = molecular target: T1, Cyclin-dependent kinase 8 (Homo sapiens, UniProt P49336); assay: Inhibition of biotinylated ligand binding to wild-type human partial length CDK8 (M1 to T360 residues) expressed in Escherichia coli BL21 at 50 nM measured after 1 hr by kinomescan assay relative to control
T1 sequence (P49336 whole entry, the tested form may be a part): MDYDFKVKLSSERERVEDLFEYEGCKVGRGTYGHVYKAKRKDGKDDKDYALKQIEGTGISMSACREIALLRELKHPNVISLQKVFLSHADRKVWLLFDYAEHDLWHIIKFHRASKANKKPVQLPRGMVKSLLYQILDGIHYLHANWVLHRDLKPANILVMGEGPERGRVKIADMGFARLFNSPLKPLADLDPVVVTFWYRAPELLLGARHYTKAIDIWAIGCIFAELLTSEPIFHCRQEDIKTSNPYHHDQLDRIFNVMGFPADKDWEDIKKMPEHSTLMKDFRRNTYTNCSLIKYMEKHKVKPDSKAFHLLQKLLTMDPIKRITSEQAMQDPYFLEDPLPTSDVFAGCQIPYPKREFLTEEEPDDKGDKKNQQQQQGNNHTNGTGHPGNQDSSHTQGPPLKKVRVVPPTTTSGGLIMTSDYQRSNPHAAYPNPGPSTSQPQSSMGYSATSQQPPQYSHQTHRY
In short: (§1)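 T7 phage-tagged kinase lysates from E. coli BL21 were mixed with streptavidin beads carrying biotinylated ligand and 50 nM compound. Incubated 1 h at room temperature with shaking, washed, then eluted 30 min with 0.5 μM non-biotinylated ligand. Kinase was quantified by qPCR. POC = (test − positive)/(DMSO − positive) ×100, with a control compound as positive.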

[10] = molecular target: Serine/threonine-protein kinase MAK (Homo sapiens) (UniProt P20794); assay: Inhibition of biotinylated ligand binding to wild-type human partial length MAK (M1 to P314 residues) expressed in bacterial expression system at 50 nM measured after 1 hr by kinomescan assay relative to control
[11] = molecular target: T1, Cyclin-dependent kinase 8; assay: Inhibition of biotinylated ligand binding to wild-type human partial length CDK8 (M1 to T360 residues) expressed in Escherichia coli BL21 measured after 1 hr by kinomescan assay
[12] = molecular target: Cyclin-dependent kinase 19 (Homo sapiens) (UniProt Q9BWU1); assay: Inhibition of biotinylated ligand binding to wild-type human partial length CDK11 (M1 to N360 residues) expressed in bacterial expression system at 50 nM measured after 1 hr by kinomescan assay relative to control
Chain of Cyclin-dependent kinase 19 (Homo sapiens) (Q9BWU1 whole entry, the tested form may be a part): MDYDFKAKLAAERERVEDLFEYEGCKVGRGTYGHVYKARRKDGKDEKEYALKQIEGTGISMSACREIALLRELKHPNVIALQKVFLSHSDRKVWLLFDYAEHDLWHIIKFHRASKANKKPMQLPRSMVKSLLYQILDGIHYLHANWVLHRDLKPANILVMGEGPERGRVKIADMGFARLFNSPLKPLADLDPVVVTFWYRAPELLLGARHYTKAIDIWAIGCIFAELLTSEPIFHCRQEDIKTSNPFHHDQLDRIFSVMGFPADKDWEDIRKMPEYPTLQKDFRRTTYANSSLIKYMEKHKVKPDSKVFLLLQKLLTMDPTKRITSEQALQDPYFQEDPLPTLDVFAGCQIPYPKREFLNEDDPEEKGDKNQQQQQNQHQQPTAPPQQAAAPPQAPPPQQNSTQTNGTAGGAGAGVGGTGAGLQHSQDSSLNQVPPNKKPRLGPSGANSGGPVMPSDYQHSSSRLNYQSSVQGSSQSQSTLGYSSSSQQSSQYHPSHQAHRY
In short: as §1

[13] = molecular target: Phosphatidylinositol 5-phosphate 4-kinase type-2 gamma (Homo sapiens) (UniProt Q8TBX8); assay: Inhibition of biotinylated ligand binding to wild-type human partial length PIP5K2C (M1 to A421 residues) expressed in mammalian expression system at 50 nM measured after 1 hr by kinomescan assay relative to control
Chain of Phosphatidylinositol 5-phosphate 4-kinase type-2 gamma (Homo sapiens) (Q8TBX8 whole entry, the tested form may be a part): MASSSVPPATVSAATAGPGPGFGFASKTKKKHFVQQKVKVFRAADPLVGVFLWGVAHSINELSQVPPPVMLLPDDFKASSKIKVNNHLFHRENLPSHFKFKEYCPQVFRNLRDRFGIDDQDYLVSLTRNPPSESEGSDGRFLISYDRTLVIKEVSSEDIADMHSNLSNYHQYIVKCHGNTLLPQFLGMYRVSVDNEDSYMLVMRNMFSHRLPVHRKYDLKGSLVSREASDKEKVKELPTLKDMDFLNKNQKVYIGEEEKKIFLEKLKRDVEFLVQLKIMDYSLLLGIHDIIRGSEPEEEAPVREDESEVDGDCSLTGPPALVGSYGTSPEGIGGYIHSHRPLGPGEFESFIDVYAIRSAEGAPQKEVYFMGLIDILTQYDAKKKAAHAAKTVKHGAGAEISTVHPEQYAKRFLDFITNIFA
In short: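 Competition binding: compound (final 50 nM; 40x DMSO stocks) was incubated with kinase and biotinylated-ligand streptavidin beads in 20% SeaBlock, 0.17x PBS, 0.05% Tween 20 and 6 mM DTT at room temperature for 1 h. After washing, kinase was eluted with 0.5 μM non-biotinylated ligand for 30 min and measured by qPCR. Percent of control was referenced to DMSO (100%) and control compound (0%).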

[14] = molecular target: Inhibitor of nuclear factor kappa-B kinase subunit epsilon (Homo sapiens) (UniProt Q14164); assay: Inhibition of biotinylated ligand binding to wild-type human full length IKKE (M1 to V716 residues) expressed in bacterial expression system at 50 nM measured after 1 hr by kinomescan assay relative to control
Chain of Inhibitor of nuclear factor kappa-B kinase subunit epsilon (Homo sapiens) (Q14164 whole entry, the tested form may be a part): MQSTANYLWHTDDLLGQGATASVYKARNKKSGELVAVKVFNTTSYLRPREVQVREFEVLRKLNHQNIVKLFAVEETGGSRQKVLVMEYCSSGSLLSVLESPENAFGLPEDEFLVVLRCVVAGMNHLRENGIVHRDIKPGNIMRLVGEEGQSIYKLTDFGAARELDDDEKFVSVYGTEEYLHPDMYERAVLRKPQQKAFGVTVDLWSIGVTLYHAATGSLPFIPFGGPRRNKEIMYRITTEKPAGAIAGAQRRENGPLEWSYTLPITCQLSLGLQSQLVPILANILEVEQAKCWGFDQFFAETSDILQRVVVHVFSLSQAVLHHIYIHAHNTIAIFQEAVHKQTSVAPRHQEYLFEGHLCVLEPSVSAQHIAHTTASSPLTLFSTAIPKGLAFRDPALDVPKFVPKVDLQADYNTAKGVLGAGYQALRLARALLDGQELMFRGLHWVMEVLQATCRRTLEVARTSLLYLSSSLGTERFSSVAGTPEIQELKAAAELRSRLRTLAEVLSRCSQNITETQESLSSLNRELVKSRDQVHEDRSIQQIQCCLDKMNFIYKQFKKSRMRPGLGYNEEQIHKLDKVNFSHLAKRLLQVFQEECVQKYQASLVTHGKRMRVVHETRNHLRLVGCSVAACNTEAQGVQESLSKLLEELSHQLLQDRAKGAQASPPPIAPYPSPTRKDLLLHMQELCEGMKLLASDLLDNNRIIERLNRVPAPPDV
In short: (§2)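 Kinases expressed as tags on T7 phage grown in an E. coli BL21-derived host, with lysates cleared by centrifugation and filtration. Streptavidin beads carried biotinylated ligand and were blocked with biotin. Kinase, beads and compound were incubated in binding buffer (20% SeaBlock, 0.17x PBS, 0.05% Tween 20, 6 mM DTT) at room temperature for 1 h. Bound kinase was eluted with free ligand and quantified by qPCR. POC was set between DMSO (100%) and control compound (0%).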

[15] = molecular target: Receptor-interacting serine/threonine-protein kinase 1 (Homo sapiens) (UniProt Q13546); assay: Inhibition of biotinylated ligand binding to wild-type human partial length RIPK1 (M1 to K305 residues) expressed in bacterial expression system at 50 nM measured after 1 hr by kinomescan assay relative to control
Chain of Receptor-interacting serine/threonine-protein kinase 1 (Homo sapiens) (Q13546 whole entry, the tested form may be a part): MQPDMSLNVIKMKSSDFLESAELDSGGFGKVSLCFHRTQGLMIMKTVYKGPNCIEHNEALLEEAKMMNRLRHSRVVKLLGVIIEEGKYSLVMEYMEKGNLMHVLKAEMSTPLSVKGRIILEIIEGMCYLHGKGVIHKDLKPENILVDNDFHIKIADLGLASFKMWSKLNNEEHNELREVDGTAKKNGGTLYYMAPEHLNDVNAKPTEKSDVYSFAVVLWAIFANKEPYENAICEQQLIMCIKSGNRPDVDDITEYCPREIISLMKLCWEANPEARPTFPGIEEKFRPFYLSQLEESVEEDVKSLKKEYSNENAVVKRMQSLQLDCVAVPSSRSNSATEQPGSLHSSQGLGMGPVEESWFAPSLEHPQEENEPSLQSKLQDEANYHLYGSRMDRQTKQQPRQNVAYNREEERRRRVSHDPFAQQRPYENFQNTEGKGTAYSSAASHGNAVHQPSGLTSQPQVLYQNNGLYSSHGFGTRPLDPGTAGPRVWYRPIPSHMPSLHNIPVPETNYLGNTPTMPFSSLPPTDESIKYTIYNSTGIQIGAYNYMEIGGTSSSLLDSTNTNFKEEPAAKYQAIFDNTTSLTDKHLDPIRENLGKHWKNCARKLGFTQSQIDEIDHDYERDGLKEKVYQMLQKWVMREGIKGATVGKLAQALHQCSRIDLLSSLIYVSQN
In short: as §2

inhibition [13]	inhibition [14]	inhibition [15]	SMILES	EC50 (H9c2)	EC50 (MV4-11)	EC50 (NRK)	EC50 (OCI-AML-3)	EC50 (MOLM-13)	inhibition [1]	inhibition [2]	inhibition [3]	inhibition [4]	inhibition [5]	inhibition [6]	inhibition [7]	inhibition [8]	inhibition [9]	inhibition [10]	Kd [11]	inhibition [12]
–	–	–	CN(C)[C@@H]1CC[C@@]2(C)[C@@H](CC[C@@H]3[C@@H]2CC[C@]2(C)C(c4cccnc4)=CC[C@@H]32)C1	25 to 50 µM	10.1 µM	29.7 µM	10 µM	10.2 µM	–	–	–	–	–	–	–	–	–	–	–	–
–	–	–	CN(C)[C@@H]1CC[C@@]2(C)[C@@H](CC[C@@H]3[C@@H]2CC[C@]2(C)C(c4ccc5cnccc5c4)=CC[C@@H]32)C1	6.5 to 12.5 µM	4.1 µM	7.1 µM	2.7 µM	3.9 µM	–	–	–	–	–	–	–	–	–	–	–	–
–	–	–	CN(C)[C@@H]1CC[C@@]2(C)[C@@H](CC[C@@H]3[C@@H]2CC[C@]2(C)C(c4ccc5ccncc5c4)=CC[C@@H]32)C1	12.5 to 25 µM	5.5 µM	11.4 µM	7.6 µM	9 µM	> 80%	> 80%	> 80%	> 80%	> 80%	> 80%	> 80%	> 80%	> 80%	> 80%	0.018 µM	> 80%
> 80%	> 80%	> 80%	CN(C)[C@@H]1CC[C@@]2(C)[C@@H](CC[C@@H]3[C@@H]2CC[C@]2(C)C(c4cncc(Cl)c4)=CC[C@@H]32)C1	12.5 to 25 µM	8.6 µM	20.5 µM	7.5 µM	11.2 µM	–	–	–	–	–	–	–	–	> 80%	–	0.013 µM	> 80%
